The values that follow come from ChEMBL document CHEMBL1152797, “Design and synthesis of 4-methoxyphenylacetic acid esters as 15-lipoxygenase inhibitors and SAR comparative studies of them” (Bioorg Med Chem, 2009).

Calls of active or inactive are those of the source. No cut-off for these calls is given here.

Target in the first assay: not listed separately
Briefly: Inhibition of 15-lipoxygenase form soybean. Set-up: species or system Glycine max.
Compound `C=C(CC)Cc1ccc(OC)cc1` came in with a half-maximal inhibitory concentration (IC50) of 145 µM.
The same measure, in the same setting: then `CCOC(=O)Cc1ccc(OC)cc1`, with 32 µM; and `CCCCCCOC(=O)Cc1ccc(OC)cc1`, with 35 µM; and `C=CCc1ccc(O)c(OC)c1` [EUGENOL], with 38.2 µM.
On the same count and under the same terms, the result for `COc1ccc(CC(=O)OC2CCCC2)cc1` reads 56.5 µM; that for `COC(=O)Cc1ccc(OC)cc1`, 56.2 µM.
Still for that read-out and setting: then `CCC(=O)Cc1ccc(OC)cc1`, with 33 µM; and `C=CCc1ccc(OC)c(OC)c1` [METHYLEUGENOL], with 96.1 µM.
`COc1ccc(CC(=O)OC(C)(C)C)cc1` came in with a half-maximal inhibitory concentration (IC50) of 38.7 µM.
Same read-out and setting: the result for `CCCCCOC(=O)Cc1ccc(OC)cc1` reads 1.9 µM; that for `COc1ccc(CC(=O)OC(C)C)cc1`, 34.4 µM; that for `CCCCOC(=O)Cc1ccc(OC)cc1`, 3.8 µM.
Compound `C=CCc1ccc(OC)cc1` [ESTRAGOLE] had a 50% inhibitory concentration (IC50) of 64.1 µM.
The same measure, in the same setting: then `COc1ccc(CC(=O)OCC(C)C)cc1`, with 88.1 µM; and `CCC(C)OC(=O)Cc1ccc(OC)cc1` (centres undefined), with 35.7 µM.
The same measure, in the same setting: then `CCCOC(=O)Cc1ccc(OC)cc1`, with 11.6 µM; and `COc1ccc(CC(=O)OC2CCCCC2)cc1`, with 64 µM; and `C=C(C)Cc1ccc(OC)cc1`, with 137 µM.

A further assay has as its system Glycine max. Kind of assay: Inhibition of 15-lipoxygenase form soybean at 200 uM.
`COc1ccc2c(c1)CCC(=O)C2`: the result was inactive.
Same read-out and setting: then `C=C1CCc2cc(OC)ccc2C1`, with “inactive”.

Target in a further assay: not listed separately
Kind of assay: Inhibition of human recombinant 15-lipoxygenase b. The method, boiled down: (§1)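 Human recombinant 15-LO (a or b), expressed in E. coli, at 10 µg/mL final in 50 mM Tris–HCl, pH 7.2. Linoleic acid substrate at 134 µM final, 20 ± 1 °C, compounds in DMSO (1% final). Absorbance read at 234 nm over 60–120 s against an inhibitor-plus-substrate blank. Triplicates, at least six controls; IC50 interpolated linearly near 50% activity.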
On to `CCOC(=O)Cc1ccc(OC)cc1`, for which the IC50 worked out at 63.2 µM.
For `CCCCCOC(=O)Cc1ccc(OC)cc1`, the IC50 worked out at 11.7 µM.

Target in another assay: not listed separately
Kind of assay: Inhibition of human recombinant 15-lipoxygenase a. Put shortly: as §1
On to `CCOC(=O)Cc1ccc(OC)cc1`, for which the IC50 amounted to 56.7 µM.
Still for that read-out and setting: the result for `CCCCCOC(=O)Cc1ccc(OC)cc1` reads 30.9 µM.

The IC50 is the midpoint of a concentration-inhibition curve.
